{
  "source": "paper PMC8217219",
  "about": "(Bone, 2021)",
  "key": {"MC3T3 cells [1]": {"test_system": "MC3T3 cells", "test": "Hoechst staining", "format": "cell-based", "conditions": "subconfluent MC3T3 cells, 100μM, 3 days", "outline": "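Subconfluent, proliferating MC3T3-E1 (sc4) cells were exposed to test compound at 1, 10 or 100 μM for 3 days. Cells were washed with PBS, covered with 0.1X Tris-EDTA, frozen at −80°C for at least 2 h and thawed at room temperature. They were then stained 15 min in the dark with Hoechst 33258 (0.5 μg/ml in 0.3 M NaCl, 5 mM Tris, pH 8.0). Fluorescence was read at 340/460 and fit to a DNA standard curve. Values were normalized to DMSO control (1:100 dilution); n = 3.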"}, "MC3T3 cells [2]": {"test_system": "MC3T3 cells", "test": "Live/Dead cytotoxicity assay", "format": "cell-based", "conditions": "subconfluent MC3T3 cells, 100μM, 3 days", "outline": "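Viability was scored in subconfluent MC3T3-E1 (sc4) cultures after 3 days with test compound at 1, 10 or 100 μM. Medium was removed and cells were incubated 20 min with calcein-AM and ethidium homodimer-1 in PBS. Live-cell fluorescence was read at 465/540 nm. Values were normalized to DMSO-treated control (1:100 dilution).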"}, "MC3T3 cells [3]": {"test_system": "MC3T3 cells", "test": "Alizarin red staining", "format": "cell-based, mouse", "conditions": "for osteogenic boosting (calcium deposition, alizarin red) / mineralization (alizarin red staining, percent coverage area): 5μM, day 18; for osteogenic boosting (calcium deposition, alizarin red): Ezh2 overexpressing MC3T3 cells; for mineralization (alizarin red staining, percent coverage area): control MC3T3 cells (empty vector)"}, "MC3T3 cells [4]": {"test_system": "MC3T3 cells", "test": "Alkaline phosphatase", "format": "cell-based, mouse", "conditions": "day six; for alkaline phosphatase (Alpl) enzymatic activity: MC3T3 cells, optimal doses (40μM CPI-169, 5μM all others), vs vehicle"}, "MC3T3 cells [5]": {"test_system": "MC3T3 cells", "test": "RT-qPCR of osteogenic genes", "format": "cell-based, mouse", "conditions": "for osteogenic markers (mRNA) / expression of bone-related genes: 5μM; for expression of bone-related genes: combined with Ezh2 siRNA knockdown, days five and ten"}, "MC3T3 cells [6]": {"test_system": "MC3T3 cells", "test": "MTS metabolic activity assay", "format": "cell-based", "conditions": "subconfluent MC3T3 cells, 10μM, 3 days", "outline": "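Subconfluent MC3T3-E1 (sc4) cells were given test compound at 1, 10 or 100 μM for 3 days. The MTS reagent was used per kit protocol and absorbance was read at 490 nm. Metabolic activity was expressed relative to DMSO-treated control (1:100 dilution).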"}, "H3K27me3": {"test_system": "H3K27me3", "test": "Western blot of cellular H3K27me3 levels", "format": "cell-based, mouse", "conditions": "MC3T3 cells, single dose 1μM, 24 hour treatment, relative to Gapdh"}, "[7]": {"conditions": "cited from earlier work"}, "[8]": {"conditions": "5μM day two to five, combined with Ezh2 siRNA knockdown, day 24"}, "[9]": {"conditions": "MC3T3 cell differentiation, day ten"}, "[10]": {"conditions": "MC3T3 cells overexpressing Ezh2, day ten"}},
  "data": [
    {"smiles": "CCS(=O)(=O)N1CCC([C@@H](C)n2c(C)c(C(=O)NCc3c(OC)cc(C)[nH]c3=O)c3ccccc32)CC1", "note": "[CPI-169]", "values": [
      {"measurement": "cell numbers (Hoechst staining)", "setting": "MC3T3 cells [1]", "result": "not observed"},
      {"measurement": "fraction of living cells (live/dead staining)", "setting": "MC3T3 cells [2]", "result": "not observed"},
      {"measurement": "optimal dose", "setting": "MC3T3 cells [3]; MC3T3 cells, 2X dose, from alizarin red quantitation (Fig. 4, red arrows)", "result": 40, "unit": "µM"},
      {"measurement": "alkaline phosphatase (Alpl) enzymatic activity", "setting": "MC3T3 cells [4]", "result": "~three fold stimulation"}
    ]},
    {"smiles": "C[S+](C)[O-]", "note": "[DMSO, dimethyl sulfoxide]", "values": [
      {"measurement": "Alpl enzymatic activity", "setting": "MC3T3 cells [4]; low (0.05%) and high (0.4%) doses vs osteogenic medium (OM)", "result": "enhance Alpl enzymatic activity"},
      {"measurement": "mRNA levels of osteoblast differentiation markers (Alpl, Sp7, Ibsp, Phospho1)", "setting": "MC3T3 cells [5]; 0.05% DMSO or 0.4% DMSO vs no DMSO, osteogenic medium, six days", "result": "significantly elevated"},
      {"measurement": "expression of late marker Bglap", "setting": "MC3T3 cells [5]; DMSO 0.05% or 0.4% in osteogenic media, day ten", "result": "did not show compelling changes"}
    ]},
    {"smiles": "CCC(CC)n1ccc2c(C(=O)NCc3c(C)cc(C)[nH]c3=O)cc(C#N)cc21", "note": "[EI1]", "values": [
      {"measurement": "metabolic activity (MTS)", "setting": "MC3T3 cells [6]", "result": "less harmful to metabolic cell activity"},
      {"measurement": "cell numbers (Hoechst staining)", "setting": "MC3T3 cells [1]", "result": "not observed"},
      {"measurement": "fraction of living cells (live/dead staining)", "setting": "MC3T3 cells [2]", "result": "not observed"},
      {"measurement": "reduction in H3K27me3", "setting": "H3K27me3", "result": "2–3 fold"}
    ]},
    {"smiles": "CCN(c1cc(-c2ccc(CN3CCOCC3)cc2)cc(C(=O)NCc2c(C)cc(C)[nH]c2=O)c1C)C1CCOCC1", "note": "[EPZ-6438]", "values": [
      {"measurement": "metabolic activity (MTS)", "setting": "MC3T3 cells [6]", "result": "less harmful to metabolic cell activity"},
      {"measurement": "cell numbers (Hoechst staining)", "setting": "MC3T3 cells [1]", "result": "significant reductions"},
      {"measurement": "fraction of living cells (live/dead staining)", "setting": "MC3T3 cells [2]", "result": "significant reductions"},
      {"measurement": "reduction in H3K27me3", "setting": "H3K27me3", "result": "> 5", "unit": "fold"},
      {"measurement": "alizarin red staining compared with GSK126 co-treatment", "setting": "MC3T3 cells [3]; 5μM combined with Ezh2 siRNA, day 24", "result": "more robust staining"},
      {"measurement": "ECM mineralization (alizarin red)", "setting": "MC3T3 cells [3]; [8]", "result": "enhances ECM mineralization"},
      {"measurement": "osteogenic boosting (calcium deposition, alizarin red)", "setting": "MC3T3 cells [3]", "result": "not observed"},
      {"measurement": "mineralization (alizarin red staining, percent coverage area)", "setting": "MC3T3 cells [3]", "result": "accelerated mineralization and more intense alizarin red staining"},
      {"measurement": "osteogenic markers (mRNA)", "setting": "MC3T3 cells [5]; [9]", "result": "highly effective at increasing osteogenic markers"},
      {"measurement": "osteogenic markers (mRNA)", "setting": "MC3T3 cells [5]; [10]", "result": "not when cells overexpress Ezh2"},
      {"measurement": "expression of bone-related genes", "setting": "MC3T3 cells [5]", "result": "co-stimulates expression of bone-related genes"}
    ]},
    {"smiles": "CC[C@H](C)n1cc(C)c2c(C(=O)NCc3c(C)cc(C)[nH]c3=O)cc(-c3ccc(N4CCNCC4)nc3)cc21", "note": "[GSK126]", "values": [
      {"measurement": "cell numbers (Hoechst staining)", "setting": "MC3T3 cells [1]", "result": "significant reductions"},
      {"measurement": "fraction of living cells (live/dead staining)", "setting": "MC3T3 cells [2]", "result": "significant reductions"},
      {"measurement": "reduction in H3K27me3", "setting": "H3K27me3", "result": "2–3 fold"},
      {"measurement": "ECM mineralization (alizarin red)", "setting": "MC3T3 cells [3]; [8]", "result": "enhances ECM mineralization"},
      {"measurement": "osteogenic boosting (calcium deposition, alizarin red)", "setting": "MC3T3 cells [3]", "result": "not observed"},
      {"measurement": "mineralization (alizarin red staining, percent coverage area)", "setting": "MC3T3 cells [3]", "result": "accelerated mineralization and more intense alizarin red staining"},
      {"measurement": "osteogenic markers (mRNA)", "setting": "MC3T3 cells [5]; [9]", "result": "highly effective at increasing osteogenic markers"},
      {"measurement": "osteogenic markers (mRNA)", "setting": "MC3T3 cells [5]; [10]", "result": "not when cells overexpress Ezh2"},
      {"measurement": "expression of bone-related genes", "setting": "MC3T3 cells [5]", "result": "co-stimulates expression of bone-related genes"},
      {"measurement": "adverse effects in other tissues and organs (e.g., spleen, liver)", "setting": "[7]; adult mice (8–12 weeks) ref 29", "result": "no adverse effects"},
      {"measurement": "bone anabolic effect", "setting": "[7]; adult mice (8–12 weeks) ref 29", "result": "modestly bone anabolic"},
      {"measurement": "bone accrual", "setting": "[7]; normal and ovariectomized mice ref 29", "result": "effective for stimulation of bone accrual"}
    ]},
    {"smiles": "Cc1cc(C)c(CNC(=O)c2cc(-c3ccc(N4CCN(C)CC4)nc3)cc3c2c(C)cn3C(C)C)c(=O)[nH]1", "note": "[GSK503]", "values": [
      {"measurement": "cell numbers (Hoechst staining)", "setting": "MC3T3 cells [1]", "result": "significant reductions"},
      {"measurement": "fraction of living cells (live/dead staining)", "setting": "MC3T3 cells [2]", "result": "significant reductions"},
      {"measurement": "reduction in H3K27me3", "setting": "H3K27me3", "result": "> 5", "unit": "fold"}
    ]},
    {"smiles": "Cc1cc(C)c(CN2CCc3c(Cl)cc(-c4c(C)noc4C)c(Cl)c3C2=O)c(=O)[nH]1", "note": "[PF-06726304]", "values": [
      {"measurement": "cell numbers (Hoechst staining)", "setting": "MC3T3 cells [1]", "result": "significant reductions"},
      {"measurement": "fraction of living cells (live/dead staining)", "setting": "MC3T3 cells [2]", "result": "significant reductions"}
    ]},
    {"smiles": "CCCc1cc(C)[nH]c(=O)c1CNC(=O)c1cc(-c2ccc(N3CCN(C(C)C)CC3)nc2)cc2c1cnn2C(C)C", "note": "[UNC1999]", "values": [
      {"measurement": "cell numbers (Hoechst staining)", "setting": "MC3T3 cells [1]", "result": "significant reductions"},
      {"measurement": "fraction of living cells (live/dead staining)", "setting": "MC3T3 cells [2]", "result": "significant reductions"},
      {"measurement": "reduction in H3K27me3", "setting": "H3K27me3", "result": "> 5", "unit": "fold"},
      {"measurement": "ECM mineralization (alizarin red)", "setting": "MC3T3 cells [3]; MC3T3 cells, optimal doses for first six days, day 24 and day 28", "result": "except UNC1999"},
      {"measurement": "alkaline phosphatase (Alpl) enzymatic activity", "setting": "MC3T3 cells [4]", "result": "except for UNC1999"}
    ]}
  ]
}
